# From ChEMBL document CHEMBL4364285 (J Med Chem, 2019)
# The source made the active and inactive calls. The calls are words filed in the database; no cut-off is given here.
# Columns and labels:
# Cereblon isoform 4 = target: T1, Cereblon isoform 4 (Magnetospirillum gryphiswaldense, UniProt A4TVL0); test: Inhibition of MANT-uracil binding to wild-type Magnetospirillum gryphiswaldense CRBN isoform 4 by FRET assay
# T1 sequence (A4TVL0 whole entry): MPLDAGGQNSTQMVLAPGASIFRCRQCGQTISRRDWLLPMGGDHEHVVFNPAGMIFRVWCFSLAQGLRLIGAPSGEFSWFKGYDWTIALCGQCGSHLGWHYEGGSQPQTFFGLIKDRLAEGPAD
# Method in brief: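 Wild-type MsCI4 FRET binding assay, following an earlier protocol. Compounds were dissolved in DMSO, or in water or bicarbonate buffer where soluble. Ki values were derived from the binding curves.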
# [1] = target: Protein cereblon/Zinc finger protein Aiolos (Homo sapiens) (UniProt Q96SW2+Q9UKT9); test: Inhibition of CRBN-mediated IKFZ3 degradation in human OPM2 cells measured after 24 hrs by Western blot analysis; type: cell-based
# Sequence of Protein cereblon/Zinc finger protein Aiolos (Homo sapiens) (Q96SW2 whole entry, looked up): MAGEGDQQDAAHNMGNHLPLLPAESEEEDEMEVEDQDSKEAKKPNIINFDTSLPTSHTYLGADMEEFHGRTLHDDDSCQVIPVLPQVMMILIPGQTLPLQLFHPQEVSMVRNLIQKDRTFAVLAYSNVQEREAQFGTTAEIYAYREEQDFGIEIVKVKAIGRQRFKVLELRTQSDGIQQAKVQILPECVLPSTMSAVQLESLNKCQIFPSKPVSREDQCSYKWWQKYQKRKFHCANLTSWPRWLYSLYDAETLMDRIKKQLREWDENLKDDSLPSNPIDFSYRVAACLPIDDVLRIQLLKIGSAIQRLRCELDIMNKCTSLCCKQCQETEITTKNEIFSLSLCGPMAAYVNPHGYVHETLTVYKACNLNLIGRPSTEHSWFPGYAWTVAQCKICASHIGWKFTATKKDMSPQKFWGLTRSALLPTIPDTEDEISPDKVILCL
# Sequence of Protein cereblon/Zinc finger protein Aiolos (Homo sapiens) (Q9UKT9 whole entry, looked up): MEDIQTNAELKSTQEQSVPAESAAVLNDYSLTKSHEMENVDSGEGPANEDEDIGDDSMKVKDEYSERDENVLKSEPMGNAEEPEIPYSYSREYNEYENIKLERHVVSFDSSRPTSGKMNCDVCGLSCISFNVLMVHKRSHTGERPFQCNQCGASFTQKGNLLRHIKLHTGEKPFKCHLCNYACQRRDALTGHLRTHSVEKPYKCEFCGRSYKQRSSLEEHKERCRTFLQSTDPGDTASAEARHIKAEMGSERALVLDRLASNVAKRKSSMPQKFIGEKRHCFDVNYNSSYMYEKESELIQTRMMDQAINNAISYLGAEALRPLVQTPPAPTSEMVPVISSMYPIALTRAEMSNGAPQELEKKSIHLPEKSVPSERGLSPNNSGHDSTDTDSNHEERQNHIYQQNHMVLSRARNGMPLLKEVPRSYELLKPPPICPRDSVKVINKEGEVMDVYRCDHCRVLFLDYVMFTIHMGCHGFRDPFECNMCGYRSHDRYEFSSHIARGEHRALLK
# [2] = Solubility of the compound in bicarbonate buffer; type: physicochemical
# THP-1 = test: Inhibition of TPA-induced TNFalpha production in human THP1 cells at 3 uM by ELISA relative to control; type: functional
# [3] = Solubility of the compound in water; type: physicochemical; details: buffer
# [4] = Terminal elimination half life in healthy human at 50 to 400 mg, po at pH 7.4; type: ADME, organism-based; details: in vivo, read-out: beta t1/2
Structure (SMILES),Ki (Cereblon isoform 4) [µM],inhibition [1],also measured
Nc1cccc2c1C(=O)N(C1CC(=O)NC1=O)C2=O (stereo unspecified),> 40,–,–
O=C1CC(NC(=O)OCc2ccccc2)C(=O)N1 (stereo unspecified),4,–,–
CC(C)=CC(=O)NC1CC(=O)NC1=O (stereo unspecified),> 40,inactive,–
O=C(O)CCC(=O)NCc1ccc(COC(=O)NC2CC(=O)NC2=O)cc1 (stereo unspecified),12,inactive,solubility [2]: > 200 mM
Nc1cccc2c1CN(C1CCC(=O)NC1=O)C2=O (stereo unspecified) [LENALIDOMIDE],3.1,–,–
O=C1CCC(NC(=O)c2ccccc2C(=O)O)C(=O)N1 (stereo unspecified),–,–,inhibition at 3 µM (THP-1): 80%
O=C1CC(NC(=O)c2sc3cccc(Cl)c3c2Cl)C(=O)N1 (stereo unspecified),20,inactive,–
Nc1cccc2c1C(=O)N(C1CCC(=O)NC1=O)C2=O (stereo unspecified) [POMALIDOMIDE],0.8,–,–
O=C1CCC(N2C(=O)c3cccc([N+](=O)[O-])c3C2=O)C(=O)N1 (stereo unspecified),> 40,inactive,–
O=C1CC(N2C(=O)c3cccc([N+](=O)[O-])c3C2=O)C(=O)N1 (stereo unspecified),> 40,inactive,–
NCc1ccc(COC(=O)NC2CC(=O)NC2=O)cc1.O=C(O)C(F)(F)F (stereo unspecified),12,inactive,solubility [3]: Soluble
O=C1CC(NC(=O)Cc2ccccc2)C(=O)N1 (stereo unspecified),> 40,inactive,–
NC[C@H]1CC[C@@H](COC(=O)NC2CC(=O)NC2=O)CC1.O=C(O)C(F)(F)F (stereo partly specified),–,inactive,solubility [3]: Soluble
O=C1CCC(N2C(=O)c3ccccc3C2=O)C(=O)N1 (stereo unspecified) [THALIDOMIDE],–,–,half-life [4]: 5.5 to 7.3 h
O=C1CC(NC(=O)OC[C@@H]2CCCN2)C(=O)N1 (stereo partly specified),–,inactive,–
O=C1CCC(NC(=O)OC[C@@H]2CCCN2)C(=O)N1 (stereo partly specified),45,inactive,–
NC[C@H]1CC[C@@H](COC(=O)NC2CCC(=O)NC2=O)CC1.O=C(O)C(F)(F)F (stereo partly specified),–,inactive,solubility [3]: Soluble
O=C1CC(N2C(=O)c3ccc([N+](=O)[O-])cc3C2=O)C(=O)N1 (stereo unspecified),11,inactive,–
O=C1CC(NC(=O)c2cc([N+](=O)[O-])cc([N+](=O)[O-])c2)C(=O)N1 (stereo unspecified),> 99,inactive,–
O=C1CC(NC(=O)c2sc3ccccc3c2Cl)C(=O)N1 (stereo unspecified),> 40,inactive,–
O=C(/C=C/c1ccccc1)NC1CC(=O)NC1=O (stereo unspecified),20,–,–
O=C1CCC(N2C(=O)c3ccc([N+](=O)[O-])cc3C2=O)C(=O)N1 (stereo unspecified),9,inactive,–
O=C(O)CCC(=O)NCc1ccc(COC(=O)NC2CCC(=O)NC2=O)cc1 (stereo unspecified),36,inactive,solubility [2]: > 200 mM
